Test results from ChEMBL document CHEMBL1759888, “Biological evaluation of polyhalo 1,3-diazaheterocycle fused isoquinolin-1(2H)-imine derivatives” (Eur J Med Chem, 2011).
Values after ≈ are worked out from the molar mass of the structure shown.

Experiments:
[1] = system: CCRF S-180; experiment: Antitumor activity against mouse S180 cells xenografted in Kunming mouse assessed as tumor growth inhibition rate at 90 mg/kg, po administered for 10 days relative to control; format: functional; conditions: CCRF S-180, 240 h
In short: (§1)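 Tumour cells taken in exponential growth and inoculated subcutaneously into the right flank axilla. Mice randomised, 10 per group. Compound in 0.5% CMC-Na given intragastrically daily for 10 days. Solvent control got an equal volume of vehicle; positive control got cyclophosphamide 20 mg/kg i.p. in saline. Tumours weighed at sacrifice; inhibition rate calculated against solvent control.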

[2] = system: A-431; experiment: Anticancer activity against human A431 cells after 72 hrs by MTT assay; conditions: A-431, 72 h
[3] = Lipophilicity, log P of the compound; format: physicochemical; conditions: octanol/water
[4] = system: HepG2; experiment: Anticancer activity against human HepG2 cells after 72 hrs by MTT assay; conditions: HepG2, 72 h
[5] = system: H22; experiment: Antitumor activity against mouse H22 cells xenografted in Kunming mouse assessed as tumor growth inhibition rate at 30 mg/kg, po administered for 10 days relative to control; format: functional; conditions: H22, 240 h; in short: as §1
[6] = system: H22; experiment: Antitumor activity against mouse H22 cells xenografted in Kunming mouse assessed as tumor growth inhibition rate at 10 mg/kg, po administered for 10 days relative to control; format: functional; conditions: H22, 240 h; in short: as §1
[7] = system: SK-OV-3; experiment: Anticancer activity against human SKOV3 cells after 72 hrs by MTT assay; conditions: SK-OV-3, 72 h
[8] = system: CCRF S-180; experiment: Antitumor activity against mouse S180 cells xenografted in po dosed Kunming mouse assessed as tumor tumor growth inhibition rate administered for 10 days relative to control; format: functional, organism-based; in short: as §1
[9] = system: HL-60; experiment: Anticancer activity against human HL60 cells after 48 hrs by MTT assay; conditions: HL-60, 48 h
[10] = system: K562; experiment: Anticancer activity against human K562 cells after 48 hrs by MTT assay; conditions: K562, 48 h
[11] = system: CCRF S-180; experiment: Antitumor activity against mouse S180 cells xenografted in Kunming mouse assessed as tumor growth inhibition rate at 30 mg/kg, po administered for 10 days relative to control; format: functional; conditions: CCRF S-180, 240 h; in short: as §1
[12] = system: Mus musculus; experiment: Toxicity in Kunming mouse assessed as mouse mortality at 4500 mg/kg, po administered in 24 hr duration measured after 7 days; format: organism-based; design: dose 4500 mg/kg, route oral; conditions: in vivo, 168 h
In short: (§2)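 Acute toxicity test in Kunming mice (18–22 g), each group treated with one compound. The compound was given orally within 24 h, and mice were then monitored continuously for up to 7 days for abnormal behaviour or death.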

[13] = system: CCRF S-180; experiment: Antitumor activity against mouse S180 cells xenografted in Kunming mouse assessed as tumor tumor growth inhibition rate at 10 mg/kg, po administered for 10 days relative to control; format: functional; conditions: CCRF S-180, 240 h; in short: as §1
[14] = system: H22; experiment: Antitumor activity against mouse H22 cells xenografted in Kunming mouse assessed as tumor growth inhibition rate at 240 mg/kg, po administered for 10 days relative to control; format: functional; conditions: H22, 240 h; in short: as §1
[15] = system: Mus musculus; experiment: Toxicity in Kunming mouse assessed as mouse mortality at 5000 mg/kg, po administered in 24 hr duration measured after 7 days; format: organism-based; design: dose 5000 mg/kg, route oral; conditions: in vivo, 168 h; in short: as §2
[16] = system: CCRF S-180; experiment: Antitumor activity against mouse S180 cells xenografted in Kunming mouse assessed as tumor growth inhibition rate at 20 mg/kg, po administered for 10 days relative to control; format: functional; conditions: CCRF S-180, 240 h; in short: as §1
[17] = system: CCRF S-180; experiment: Antitumor activity against mouse S180 cells xenografted in Kunming mouse assessed as tumor growth inhibition rate at 60 mg/kg, po administered for 10 days relative to control; format: functional; conditions: CCRF S-180, 240 h; in short: as §1
[18] = system: H22; experiment: Antitumor activity against mouse H22 cells xenografted in Kunming mouse assessed as tumor growth inhibition rate at 80 mg/kg, po administered for 10 days relative to control; format: functional; conditions: H22, 240 h; in short: as §1
[19] = system: H22; experiment: Antitumor activity against mouse H22 cells xenografted in Kunming mouse assessed as tumor growth inhibition rate at 20 mg/kg, po administered for 10 days relative to control; format: functional; conditions: H22, 240 h
In short: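 H22 tumour cells were harvested in exponential growth and inoculated subcutaneously into the right flank axilla. Mice were randomised into groups of 10. Test compound in 0.5% CMC-Na was given intragastrically daily for 10 days. Solvent controls got an equal volume of CMC-Na, and positive controls got cyclophosphamide 20 mg/kg ip in saline. Tumours were weighed at sacrifice to give the inhibition rate.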

[20] = system: CCRF S-180; experiment: Antitumor activity against mouse S180 cells xenografted in Kunming mouse assessed as tumor growth inhibition rate at 180 mg/kg, po administered for 10 days relative to control; format: functional; conditions: CCRF S-180, 240 h; in short: as §1
[21] = system: H22; experiment: Antitumor activity against mouse H22 cells xenografted in Kunming mouse assessed as tumor growth inhibition rate at 70 mg/kg, po administered for 10 days relative to control; format: functional; conditions: H22, 240 h; in short: as §1
[22] = system: H22; experiment: Antitumor activity against mouse H22 cells xenografted in Kunming mouse assessed as tumor growth inhibition rate at 140 mg/kg, po administered for 10 days relative to control; format: functional; conditions: H22, 240 h; in short: as §1
[23] = system: H22; experiment: Antitumor activity against mouse H22 cells xenografted in Kunming mouse assessed as tumor growth inhibition rate at 35 mg/kg, po administered for 10 days relative to control; format: functional; conditions: H22, 240 h; in short: as §1

| SMILES | IC50 [2] | logP [3] | IC50 [4] | IC50 [7] | IC50 [9] | IC50 [10] | other results |
| --- | --- | --- | --- | --- | --- | --- | --- |
| CCOC(=O)c1c2n(c(=N)c3c(F)c(C#N)c(F)c(F)c13)CCN2 | 3.4 µg/mL (≈ 10.1 µM) | 2.04 | 0.4 µg/mL (≈ 1.19 µM) | 0.04 µg/mL (≈ 0.119 µM) | 0.02 µg/mL (≈ 0.0595 µM) | 0.0005 µg/mL (≈ 0.00149 µM) | inhibition in vivo at 90 mg/kg [1]: 26.6%; inhibition in vivo at 30 mg/kg [5]: 27.5%; inhibition in vivo at 10 mg/kg [6]: 11.4%; inhibition [8]: Dose-dependent effect; inhibition in vivo at 30 mg/kg [11]: 54.2%; Activity [12]: Toxic; inhibition in vivo at 10 mg/kg [13]: 39.2% |
| N#Cc1c(F)c(Cl)c2c(C(=O)c3ccccc3)c3n(c(=N)c2c1F)CCCN3 | 0.5 µg/mL (≈ 1.25 µM) | 3.35 | 0.3 µg/mL (≈ 0.752 µM) | 1.2 µg/mL (≈ 3.01 µM) | 0.01 µg/mL (≈ 0.0251 µM) | 0.03 µg/mL (≈ 0.0752 µM) | inhibition in vivo at 240 mg/kg [14]: 0%; Activity [15]: Non-toxic; inhibition in vivo at 20 mg/kg [16]: 42.8%; inhibition in vivo at 60 mg/kg [17]: 41.1%; inhibition in vivo at 80 mg/kg [18]: 28.2%; inhibition [8]: Dose-dependent effect; inhibition in vivo at 20 mg/kg [19]: 12.1%; inhibition in vivo at 180 mg/kg [20]: 52.8% |
| COc1ccc(C(=O)c2c3n(c(=N)c4c(F)c(C#N)c(F)c(Cl)c24)CCCN3)cc1 | 2 µg/mL (≈ 4.66 µM) | 3.34 | 0.8 µg/mL (≈ 1.87 µM) | 26.8 µg/mL (≈ 62.5 µM) | 0.5 µg/mL (≈ 1.17 µM) | 0.07 µg/mL (≈ 0.163 µM) | – |
| N#Cc1c(Cl)c(Cl)c2c(C(=O)c3ccccc3)c3n(c(=N)c2c1Cl)CCCN3 | 10.1 µg/mL (≈ 23.4 µM) | 4.11 | 9.3 µg/mL (≈ 21.5 µM) | 51.2 µg/mL (≈ 119 µM) | 10.7 µg/mL (≈ 24.8 µM) | 1.2 µg/mL (≈ 2.78 µM) | – |
| N#Cc1c(F)c(F)c2c(C(=O)c3ccccc3)c3n(c(=N)c2c1F)CCCN3 | 2.4 µg/mL (≈ 6.28 µM) | 2.71 | 1.1 µg/mL (≈ 2.88 µM) | 16.4 µg/mL (≈ 42.9 µM) | 0.3 µg/mL (≈ 0.785 µM) | 0.02 µg/mL (≈ 0.0523 µM) | – |
| N#Cc1c(Cl)c(Cl)c2c(C(=O)c3ccc(Cl)cc3)c3n(c(=N)c2c1Cl)CCCN3 | 8 µg/mL (≈ 17.2 µM) | 4.84 | 30 µg/mL (≈ 64.4 µM) | 52.2 µg/mL (≈ 112 µM) | 4.4 µg/mL (≈ 9.44 µM) | 1.2 µg/mL (≈ 2.57 µM) | – |
| COc1ccc(C(=O)c2c3n(c(=N)c4c(F)c(C#N)c(F)c(F)c24)CCCN3)cc1 | 1.1 µg/mL (≈ 2.67 µM) | 2.7 | 0.8 µg/mL (≈ 1.94 µM) | 2.6 µg/mL (≈ 6.31 µM) | 0.02 µg/mL (≈ 0.0485 µM) | 0.01 µg/mL (≈ 0.0243 µM) | Activity [15]: Non-toxic; inhibition in vivo at 20 mg/kg [16]: 35.9%; inhibition in vivo at 70 mg/kg [21]: 45.6%; inhibition in vivo at 60 mg/kg [17]: 38%; inhibition in vivo at 140 mg/kg [22]: 29.3%; inhibition [8]: Dose-dependent effect; inhibition in vivo at 180 mg/kg [20]: 19.1%; inhibition in vivo at 35 mg/kg [23]: 34.7% |
| COc1ccc(C(=O)c2c3n(c(=N)c4c(F)c(C#N)c(F)c(Cl)c24)CCO3)cc1 | 2.1 µg/mL (≈ 5.05 µM) | 3.21 | 2 µg/mL (≈ 4.81 µM) | 23.8 µg/mL (≈ 57.2 µM) | 1 µg/mL (≈ 2.41 µM) | 0.5 µg/mL (≈ 1.2 µM) | – |
| COc1ccc(C(=O)c2c3n(c(=N)c4c(F)c(C#N)c(F)c(F)c24)CCO3)cc1 | 1.5 µg/mL (≈ 3.76 µM) | 2.57 | 0.5 µg/mL (≈ 1.25 µM) | 0.2 µg/mL (≈ 0.501 µM) | 0.1 µg/mL (≈ 0.25 µM) | 1.8 µg/mL (≈ 4.51 µM) | – |
| COc1ccc(C(=O)c2c3n(c(=N)c4c(Cl)c(C#N)c(Cl)c(Cl)c24)CCO3)cc1 | 11 µg/mL (≈ 24.5 µM) | 3.39 | 2.7 µg/mL (≈ 6.02 µM) | 32.2 µg/mL (≈ 71.8 µM) | 24.2 µg/mL (≈ 53.9 µM) | 0.8 µg/mL (≈ 1.78 µM) | – |
| Cc1ccc(C(=O)c2c3n(c(=N)c4c(F)c(C#N)c(F)c(Cl)c24)CCCN3)cc1 | 27.5 µg/mL (≈ 66.6 µM) | 3.85 | 24.6 µg/mL (≈ 59.6 µM) | 76.4 µg/mL (≈ 185 µM) | 14.6 µg/mL (≈ 35.4 µM) | 2.3 µg/mL (≈ 5.57 µM) | – |
| N#Cc1c(F)c(Cl)c2c(C(=O)c3ccccc3)c3n(c(=N)c2c1F)CCN3 | 4.8 µg/mL (≈ 12.5 µM) | 3.27 | 0.3 µg/mL (≈ 0.78 µM) | 5.8 µg/mL (≈ 15.1 µM) | 0.1 µg/mL (≈ 0.26 µM) | 0.4 µg/mL (≈ 1.04 µM) | – |
| O=P1(N(CCCl)CCCl)NCCCO1 (stereo not given) [CYCLOPHOSPHAMIDE ANHYDROUS] | – | – | – | – | – | – | inhibition in vivo at 20 mg/kg [16]: 81.7%; inhibition in vivo at 20 mg/kg [19]: 56.2% |
| CC(=O)c1c2n(c(=N)c3c(Cl)c(C#N)c(Cl)c(Cl)c13)CCN2 | 308 µg/mL (≈ 866 µM) | 2.43 | 503 µg/mL (≈ 1410 µM) | 78.4 µg/mL (≈ 220 µM) | 4.7 µg/mL (≈ 13.2 µM) | 3.6 µg/mL (≈ 10.1 µM) | – |
| N#Cc1c(Cl)c(Cl)c2c(C(=O)c3ccccc3)c3n(c(=N)c2c1Cl)CCO3 | 14.5 µg/mL (≈ 34.6 µM) | 3.97 | 0.3 µg/mL (≈ 0.717 µM) | 17.4 µg/mL (≈ 41.6 µM) | 6 µg/mL (≈ 14.3 µM) | 2.2 µg/mL (≈ 5.25 µM) | – |
| N#Cc1c(Cl)c(Cl)c2c(C(=O)c3ccc(Cl)cc3)c3n(c(=N)c2c1Cl)CCN3 | 20.3 µg/mL (≈ 44.9 µM) | 4.76 | 37.6 µg/mL (≈ 83.2 µM) | 31.4 µg/mL (≈ 69.4 µM) | 2.6 µg/mL (≈ 5.75 µM) | 2.4 µg/mL (≈ 5.31 µM) | – |
